Activity calls are given as the source filed them. The rule behind the calls is not given here.
How the values were obtained:
[1] = organism: Sus scrofa; assay: Induction of porcine tubulin polymerization assessed as microtubule stabilization at 2.8 uM measured at 1 min interval over 100 mins
Summary of the method: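 Fluorescence-based assay with purified porcine brain tubulin, no microtubule-associated proteins, glycerol omitted from polymerization buffer. Compound at 2.8 μM final, paclitaxel 2.8 μM as positive control, vehicle control. Tubulin buffer added immediately before reading. Kinetic read at 37 °C, λex 360/λem 450 nm, every 1 min for 100 min. n = 3 replicates, single preparation.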

[2] = test system: HL-60; assay: Cell cycle arrest in human HL60 cells assessed as accumulation at G1 phase at 1 uM after 18 hrs by propidium iodide staining based flow cytometry (reference value: 51%); type: functional
Summary of the method: (§1)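 HL-60 cells seeded at 1 × 10^5 cells/well, exposed to 1 μM compound for 18 h at 37 °C. Stained 30 min in the dark with propidium iodide (0.05 mg/mL in 0.1% sodium citrate, 0.1% Triton X-100, 100 μg/mL RNase), then DNA content read by flow cytometry. Reported as % cells in each phase; n = 2 replicates from a single experiment.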

[3] = test system: HL-60; assay: Cell cycle arrest in human HL60 cells assessed as accumulation at S phase at 1 uM after 18 hrs by propidium iodide staining based flow cytometry (reference value: 27%); type: functional; summary of the method: as §1
[4] = test system: HL-60; assay: Cell cycle arrest in human HL60 cells assessed as accumulation at G2/M phase at 1 uM after 18 hrs by propidium iodide staining based flow cytometry (reference value: 22%); type: functional; summary of the method: as §1
[5] = organism: Sus scrofa; assay: Induction of porcine tubulin polymerization assessed as microtubule stabilization at 27 uM measured at 1 min interval over 100 mins
Summary of the method: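 Fluorescence-based in vitro assay with purified porcine brain tubulin, run without microtubule-associated proteins and with glycerol omitted from the polymerization buffer. Compound at 27 μM final, with tubulin buffer added just before reading. Kinetic read at 37 °C, λex 360/λem 450 nm, every 1 min for 100 min. n = 3 replicates from a single preparation.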

[6] = test system: HL-60; assay: Antiproliferative activity against human HL60 cells after 72 hrs by MTT assay; type: functional, cell-based; details: HL-60, 72 h
Summary of the method: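 HL-60 cells seeded at 1 × 10^4 cells/well, exposed to 2-fold serial dilutions with paclitaxel as positive control, 72 h at 37 °C. MTT (5 mg/mL in PBS) added for 2 h at 37 °C. Formazan dissolved overnight at 37 °C in 10% SDS/45% dimethylformamide, absorbance read at 570 nm. n = 3 independent experiments, two technical replicates each.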

SMILES | Activity [5] | Activity [1] | Activity [2] [%] | Activity [3] [%] | Activity [4] [%] | IC50 [6] [nM]
CC(=O)O[C@H]1C(=O)[C@@]2(C)[C@H]([C@H](OC(=O)c3ccccc3)[C@]3(O)C[C@H](OC(=O)[C@H](O)[C@@H](NC(=O)c4ccccc4)c4ccccc4)C(C)=C1C3(C)C)[C@]1(OC(C)=O)CO[C@@H]1C[C@@H]2O [PACLITAXEL] | – | Active | 18 | 24 | 58 | –
C=C1C[C@@H]2C/C=C/C(=O)C/C(C)=C/C=C/C(=O)O[C@H]([C@H](O)NC(=O)/C=C\C=C\C)C/C(C)=C/[C@H](C1)O2 | – | Active | 16 | 30 | 54 | 3.3
C=C1C[C@@H]2C/C=C/C(=O)C/C(C)=C\C=C\C(=O)O[C@H]([C@H](O)NC(=O)/C=C/C=C\C)C/C(C)=C/[C@H](C1)O2 | – | Active | 19 | 26 | 55 | 5.3
C=C1C[C@@H]2C/C=C/C(=O)C/C(C)=C\C=C\C(=O)O[C@H]([C@H](O)NC(=O)/C=C\C=C\C)C/C(C)=C/[C@H](C1)O2 [ZAMPANOLIDE] | – | Active | 18 | 28 | 54 | 3.2

More lines, main results first:

Activity [5] | SMILES | Activity [1] | Activity [2] [%] | Activity [3] [%] | Activity [4] [%] | IC50 [6] [nM]
inactive | C=C1C[C@@H]2CCCC(=O)C/C(C)=C\C=C\C(=O)O[C@H]([C@H](O)NC(=O)/C=C\C=C\C)C/C(C)=C/[C@H](C1)O2 | – | 44 | 25 | 30 | 300
inactive | C=C1C[C@@H]2C/C=C/C(=O)C/C(C)=C\C=C\C(=O)O[C@H](C=O)C/C(C)=C/[C@H](C1)O2 | – | 17 | 29 | 54 | 240
